Bioassay records from PubChem BioAssay.
In the library only some 2.7% were active in any assay of this set; here they are far more common.
pPAFAH inh = inhibitors of human plasma PAF acetylhydrolase (pPAFAH); hit rate 1.5% among 330,000; recombinant pPAFAH, FP-rhodamine probe fluorescence polarization; AID 463082; inhibition, % at 3.39 µM;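 active = inhibition above the mean inhibition across the screen plus 3 SD, cut at about 25% in these data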;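 note: inhibitors block binding of the rhodamine activity-based probe so polarization drops; 0% = enzyme with DMSO and 100% = wells lacking pPAFAH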
PAFAH1B3 inh = inhibitors of human PAFAH1B3; AID 492972; recombinant PAFAH1B3, FP-rhodamine probe, fluorescence polarization; inhibition, % at 3.39 µM; hit rate 0.28% among 340,000;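 active = inhibition above the screen-wide average of all tested compounds plus 3 SD, cut at about 25% in these data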;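 note: 0% = enzyme with DMSO only and 100% = wells lacking PAFAH1B3 protein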
Target sequence (Q15102 whole entry, looked up): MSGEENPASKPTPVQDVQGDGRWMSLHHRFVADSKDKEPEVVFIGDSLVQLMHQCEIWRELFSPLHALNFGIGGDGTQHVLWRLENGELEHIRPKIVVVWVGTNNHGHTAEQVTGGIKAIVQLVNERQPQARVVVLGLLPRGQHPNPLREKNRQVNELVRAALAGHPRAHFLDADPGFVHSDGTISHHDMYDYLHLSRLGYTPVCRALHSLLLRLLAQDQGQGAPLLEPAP
ASAP1 GAP inh = blocks human ASAP1-stimulated Arf1 GTP hydrolysis. Q9ULH1. GDP FP detection. inhibition, % at 16.5 µM. hit rate 0.19% among 360,000; in the data active = inhibition above about 25%;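 note: 0% = vehicle with enzyme and substrate and 100% = no enzyme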
PAFAH2 inh = PAFAH2 (human) inhibition | Q99487 | recombinant PAFAH2, FP-rhodamine activity probe, fluorescence polarization | inhibition, % at 3.39 µM | hit rate 0.99% among 340,000 | AID 492956;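 active = inhibition above the mean over all tested compounds plus 3 SD, cut at about 30% in these data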;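 note: inhibitors block probe labeling of enzyme so polarization drops; 0% = enzyme with DMSO and 100% = wells lacking PAFAH2 protein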
ARFGAP1 inhibitor = rat ARFGAP1 inhibition. Q62848. Arfgap1-stimulated ARF1 GTP hydrolysis, GDP FP detection. inhibition, % at 16.5 µM. hit rate 0.26% among 360,000;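 active = inhibition above a per-plate limit, mean inhibition of low control wells plus 3 SD, cut at about 25% in these data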;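 note: 0% = DMSO wells with enzyme and 100% = wells lacking Arfgap1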
Target sequence (Q62848 1-136 limits assumed): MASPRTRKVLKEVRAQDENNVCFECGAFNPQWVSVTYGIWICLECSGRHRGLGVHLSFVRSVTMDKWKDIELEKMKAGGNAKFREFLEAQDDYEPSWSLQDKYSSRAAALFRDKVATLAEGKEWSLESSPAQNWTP
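Repeats: one replicate per compound; assay system: rat Arfgap1 catalytic domain, aa 1-136; times: enzyme reaction 120 min at 25 °C after 20 min preincubation; detection: FP of antibody-bound GDP Alexa 633 tracer, ex 620/em 688 nm; benchmarks: high control wells lacking Arfgap1, low control full reaction with DMSO; reagent: human ARF1(Δ1-17)-GTP substrate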
PAFAH1B2 FP inh = blocks human PAF acetylhydrolase 1b catalytic subunit 2. P68402. hit rate 1.2% among 340,000. recombinant PAFAH1B2, FP-rhodamine activity probe, fluorescence polarization. inhibition, % at 3.39 µM;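 active = inhibition above the mean of all tested compounds plus 3 SD, cut at about 24% in these data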;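 note: 0% = enzyme with DMSO and 100% = wells lacking PAFAH1B2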
Target sequence (P68402 whole entry, looked up): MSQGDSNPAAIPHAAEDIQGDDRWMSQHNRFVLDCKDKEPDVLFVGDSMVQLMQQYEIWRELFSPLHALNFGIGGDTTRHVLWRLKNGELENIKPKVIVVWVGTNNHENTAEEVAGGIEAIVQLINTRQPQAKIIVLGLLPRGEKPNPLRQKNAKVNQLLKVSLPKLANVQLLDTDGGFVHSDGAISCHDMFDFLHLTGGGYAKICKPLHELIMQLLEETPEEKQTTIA
Numbers without * were called inactive; / = no result given.

SMILES	pPAFAH inh	PAFAH1B3 inh	ASAP1 GAP inh	PAFAH2 inh	ARFGAP1 inhibitor	PAFAH1B2 FP inh
O=C1CCNc2ccc(-c3ccccc3)cc21	2	3	0	0	3	6
O=C(O)c1ccc(NS(=O)(=O)c2ccc3c(c2)C2C=CCC2C(c2ccccc2F)N3)cc1 (stereo not given)	/	42*	-7	41*	-24	17
COc1ccc(/C=C2\SC(=S)N(CCC(=O)Nc3ccccc3C(=O)O)C2=O)cc1	-3	8	-3	1	4	-4
Cc1ccn2c(=O)nc(SCC(=O)N3CCCC3)nc2c1	5	4	3	4	12	2
CCNc1ccccc(C(=O)/C=C/c2ccc3c(c2)OCO3)c1=O	32*	8	-2	30*	-15	5
Cc1csc(NC(=O)CSc2sc3c(O)cc(=O)[nH]c3c2C#N)n1	33*	22	-14	37*	-6	16
COc1ccc(C(=O)NC(=S)NNC(=O)c2ccco2)cc1	-1	3	11	-8	3	4
Oc1ccc(/C=N/N2CCN(C3c4ccccc4-c4ccccc43)CC2)cc1O	33*	-2	9	-6	6	1
Cc1ccc(OCC(=O)Nc2ccc([N+](=O)[O-])cc2)cc1	1	12	16	11	13	5
Cc1ccc(C)c(S(=O)(=O)/N=C2\C=C(NS(=O)(=O)c3ccccc3)C(=O)c3ccccc32)c1	17	25	-13	17	5	6
Cc1ccn2c(=O)nc(SCC(=O)N3CCC(C)CC3)nc2c1	26*	2	-7	6	-1	1
COC(=O)c1ccc(N=Cc2c(C(F)(F)F)[nH]n(C)c2=O)cc1	1	-2	1	1	-7	-7
Cc1ccccc1CSc1nc2c(c(=O)[nH]1)CCCC2	51*	/	/	/	/	/
O=C(NCc1ccccc1)[C@H]1CCCN1C(=O)[C@H]1CCCN1C(=O)c1ccccc1C(F)(F)F	/	/	-4	/	1	/
CCC(C)N(C(=O)C(F)(F)F)C(C(=O)NC1CCCCC1)c1ccncc1 (stereo not given)	-5	0	7	7	-2	5
CCN(CC)CCN(C(=O)c1ccc(S(=O)(=O)N(CC)c2ccccc2)cc1)c1nc2c(OC)ccc(OC)c2s1	4	-5	-8	-3	-4	31*
O=C(N1CCOCC1)N1CCN(S(=O)(=O)c2ccc(Cl)cc2)C1	-6	4	-15	-2	7	26*
CC(C)(C)c1ccc(NC(=O)N2CCCN(c3ccc([N+](=O)[O-])cn3)CC2)cc1	6	1	-5	4	11	25*
COc1ccc(S(=O)(=O)Oc2cccc(C(=S)N3CCOCC3)c2)cc1	-2	1	7	1	6	26*
CC[C@H](C)/C=C(C)/C=C/C(=O)Cc1cc(O)c(C)c(O)c1C=O	32*	-3	7	-2	1	-2
COC(=O)C1=C(C)N(C)C(=NCc2ccc(C(F)(F)F)cc2)NC1c1cccc(F)c1 (stereo not given)	/	/	-3	/	0	/
COC(=O)C(Cc1ccc(O)cc1)NS(=O)(=O)Cc1ccccc1 (stereo not given)	/	/	-5	/	-4	/
O=C(COC(=O)C12CC3CC(CC(Cl)(C3)C1)C2)N1CCCCC1	-8	13	10	2	-8	29*
O=C(Cc1ccccc1)NS(=O)(=O)c1ccccc1	/	/	14	/	-8	/
COc1ccc(/C=C(\C#N)C(=O)Nc2cccc3ncccc23)cc1OC	1	9	0	-1	1	2
SMILES	pPAFAH inh	PAFAH1B3 inh	ASAP1 GAP inh	PAFAH2 inh	ARFGAP1 inhibitor	PAFAH1B2 FP inh
CCCCN1CC(N2CCCC2)CS1(=O)=O (stereo not given)	/	/	2	/	-7	/
Cc1nc2nc(C)c(NS(=O)(=O)c3ccc4c(c3)CCCC4)c(=O)n2[nH]1	-8	11	-1	8	20	11
CC(C)(C)c1ccc(C(=O)NCCC(=O)N2CCCC2)cc1	4	-2	-8	-1	-1	7
Oc1ccc(Cl)cc1/C=C/c1ccc2cccc(O)c2n1	/	18	17	6	4	6
O=C(CCN1C(=O)/C(=C/c2ccccc2Cl)SC1=S)NNC(=O)c1ccccc1O	30*	23	1	15	2	5
CC1(C)Cc2noc(N)c2C(C)(C)N1OC(=O)c1ccccc1	2	1	4	0	0	3
O=C(c1cn(-c2ccccc2)nc1-c1cccnc1)N1CCN(S(=O)(=O)c2ccc(Cl)cc2)CC1	/	4	-7	-4	4	29*
CSc1nnc(-c2ccc(S(=O)(=O)N3CCCCC3)cc2)o1	4	4	-16	11	5	9
N#C/C(=C(/O)c1ccccc1F)c1nc2cc(C(F)(F)F)ccc2s1	2	11	12	25	-6	82*
CC(NC(=O)c1cc2cc(Br)ccc2oc1=N)c1ccccc1 (stereo not given)	7	2	-3	9	8	37*
C/C(=N\OC(=O)c1ccc(Cl)c(Cl)c1)c1sc(C)nc1C	34*	6	-22	5	6	0
O=C(O)c1cc(NC(=O)c2ccc(Br)cc2)cc(NC(=O)c2ccc(Br)cc2)c1	-15	-4	5	-10	4	30*
Cc1ccc(CNC(=O)Cc2noc3ccccc23)cc1	6	-3	3	-2	-5	1
Cc1ccccc1-n1c(SCC(=O)Nc2c(C)cccc2C)nc(O)cc1=O	31*	3	-2	-8	4	2
CC(NC(=O)COC(=O)C12CC3CC(CC(O)(C3)C1)C2)c1ccccc1 (stereo not given)	-6	6	2	20	9	4
COc1ccc(CNC(=O)C(=O)NCCC2CCCCN2S(=O)(=O)c2cccs2)cc1 (stereo not given)	2	-1	11	-2	24	25*
O=C(Oc1cccc(Oc2ccccc2)c1)N1CCOCC1	25*	6	-5	5	1	5
CCCCCCSc1ccc(-c2nc3ccc(C)cn3c2NCc2ccccc2)cc1OC	26*	15	-6	6	5	3
CC1CCCCC1NC(=O)COC(=O)c1c2c(nc3ccccc13)/C(=C/c1ccco1)CC2 (stereo not given)	31*	13	-1	27	2	6
CNC(=O)Nc1cccc(-c2cc(-c3c(Cl)cccc3Cl)no2)c1	13	-5	3	-5	14	-4
O=C(CN1CCN(S(=O)(=O)c2ccc(Br)cc2)CC1)Nc1ccc(F)cc1	-2	1	7	6	5	28*
